Screening results as filed in PubChem BioAssay.
CHO parental Ca = ATP-evoked calcium signal inhibitors, parental CHO, primary screen, counter-screen for OX1R antagonist project, cell-based, fluorescence, Fluo-8 calcium dye; parental CHO-K1, ATP-induced calcium, Fluo-8 fluorescence; inhibition, % at 5.6 µM; 330,000 compounds, 0.63% hits; AID 463079, 2010;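 active means inhibition above that plate's mean sample inhibition plus 3 SD, cut at about 26% in these data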
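Test system: untransfected parental CHO cell line. Compound: one dose, 5.6 µM nominal. Detection: intracellular calcium via Fluo-8 no-wash fluorescent dye. Measure: % inhibition. Benchmarks: ATP-challenged DMSO wells low, unchallenged DMSO wells high.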
OX1R antag-1 = OX1R (HCRTR1) antagonists, primary screen, fluorescence, CHO/OX1R cells, Fluo-8 calcium, orexin A. Orexin/Hypocretin receptor type 1 (Homo sapiens), O43613. Fluo-8 calcium fluorescence. inhibition, % at 5 µM. 330,000 compounds, 0.43% hits. AID 434989, 2010;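 active means inhibition above its plate's threshold, mean inhibition of all tested compounds on the plate plus 3 SD, cut at about 37% in these data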
GPR7 antagonist = GPR7 receptor antagonists, primary screen, cell-based, fluorescence, single concentration. inhibition, % at 4.4 µM. 290,000 compounds, 1.1% hits. GPR7-expressing cells, fluorescence antagonist assay. AID 1861, 2009; in the data active means inhibition above about 16%, passing the limit was not always enough;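 further: cells stimulated with the agonist NPW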
TAAR1 agonist = human TAAR1 agonists, primary screen, Fluo-8 calcium fluorescence, CHO RD-HGA16 cells; Trace amine-associated receptor 1 (Homo sapiens), Q96RJ0; vehicle wells 0%, saturating PEA agonist 100%; activation, % at 3 µM; 360,000 compounds, 0.99% hits; AID 624467, 2012;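 active means activation above the mean activation of all test compounds in the run plus 3 SD, cut at about 38% in these data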
Target sequence (Q96RJ0 whole entry, looked up): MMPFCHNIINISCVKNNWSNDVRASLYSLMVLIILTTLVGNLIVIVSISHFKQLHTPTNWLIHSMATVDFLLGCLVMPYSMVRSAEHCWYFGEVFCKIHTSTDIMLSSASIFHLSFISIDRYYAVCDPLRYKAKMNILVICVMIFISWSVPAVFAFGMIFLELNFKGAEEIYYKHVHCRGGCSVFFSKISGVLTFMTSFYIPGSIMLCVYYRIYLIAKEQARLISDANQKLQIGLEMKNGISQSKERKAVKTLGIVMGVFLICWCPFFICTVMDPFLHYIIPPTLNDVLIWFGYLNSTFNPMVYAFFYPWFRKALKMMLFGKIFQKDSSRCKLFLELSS
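Repeats: no replicates (n 1) | Material: CHO-derived RD-HGA16 cells with stable Gα16 and human TAAR1 | Technique: Kinetic Fluo-8 calcium fluorescence | Schedule: 17-24 h seeding, 75 min 37 °C dye, 30 min RT | Evaluation: % activation from peak over basal fluorescence ratio, DMSO-to-PEA scaled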
TAAR1 antagonist = human TAAR1 antagonists, primary screen, Fluo-8 calcium fluorescence, CHO RD-HGA16 cells. inhibition, % at 3 µM. 360,000 compounds, 1.5% hits. antagonist. Trace amine-associated receptor 1 (Homo sapiens), Q96RJ0;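 active means inhibition above a per-plate cutoff, the mean inhibition of test compounds on that plate plus 3 SD, cut at about 49% in these data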
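Test system – hTAAR1-expressing CHO RD-HGA16 cells, Gα16-coupled · Also added – β-PEA at EC80 concentration, post-compound challenge · Compound – 3 µM, single point · Incubation – dye loading 75 min at 37 °C, then 30 min room temperature · Measured by – Fluo-8 intracellular calcium dye fluorescence, real-time kinetic reads · Benchmarks – vehicle and agonist controls · Replicates – singlicate, one well per test compound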
OX1R antag-2 = antagonists of human orexin 1 receptor (OX1R). OX1R-expressing cells, FRET antagonist read-out. inhibition, % at 6.6 µM. 330,000 compounds, 1.8% hits. AID 485270, 2010; in the data active means inhibition mostly above about 38%, no sharp cut-off; inactive means mostly below about 40%
OX1R Fluo8 conf = OX1R (HCRTR1) antagonists, confirmation, fluorescence, CHO/OX1R cells, Fluo-8 calcium, orexin A. shares compounds with OX1R antag-1. orexin A calcium Fluo-8 fluorescence. inhibition, % at 5 µM. 1,100 compounds, 38% hits; in the data active means inhibition above about 29%
CHO Ca counter = ATP-evoked calcium inhibition in parental CHO, counter-screen for OX1R antagonist project, cell-based, fluorescence, CHO-K1, triplicate. shares compounds with OX1R antag-1. ATP-induced calcium, Fluo-8 fluorescence. inhibition, % at 5.6 µM. 1,100 compounds, 9.3% hits. AID 492965, 2010;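 active means inhibition above a per-plate limit, the mean inhibition of that plate's test compounds plus 3 SD, cut at about 25% in these data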
A number is an active result; i = inactive; nt = no result shown. Compounds with a hit are over-represented: about 4.6% of the library has one in this group of screens.

SMILES | CHO parental Ca | OX1R antag-1 | GPR7 antagonist | TAAR1 agonist | TAAR1 antagonist | OX1R antag-2 | OX1R Fluo8 conf | CHO Ca counter
CCC(=O)N/N=C/c1ccc(-c2ccc([N+](=O)[O-])cc2)o1 | i | i | i | i | i | i | nt | nt
CCN(CC)c1ccc(/C=c2/sc3nnc(-c4ccccc4C)n3c2=O)cc1 | i | i | i | i | i | i | 44.3 | 40.2
CSc1ccccc1NC(=O)C1(C)CCN1C(=O)Cc1ccc(-c2ccccc2)cc1 (configuration not stated) | nt | nt | nt | i | i | nt | nt | nt
COc1ccc(Cl)cc1NC(=O)c1[nH]nc(OC)c1[N+](=O)[O-] | i | 104.6 | i | i | i | i | i | i
Cc1ccc(CN2CCCN(Cc3c(F)cccc3Cl)S2(=O)=O)cc1 | i | i | i | i | i | i | nt | nt
Cc1ccc(S(=O)(=O)N2[C@H](CC(=O)c3ccc(F)cc3)OC[C@@H]2C(C)C)cc1 | nt | nt | nt | i | i | nt | nt | nt
CC(C)(C)C(=O)/C(=C/c1ccc(Cl)cc1)n1cncn1 | nt | nt | i | i | i | nt | nt | nt
COc1cccc(C(=O)NCC(=O)N/N=C/c2c(C)[nH]c3ccccc23)c1 | i | i | i | i | i | i | nt | nt
COc1ccccc1NS(=O)(=O)c1cc([N+](=O)[O-])ccc1N/N=C/c1c[nH]c2ccccc12 | i | i | i | i | 53.9 | i | i | i
CC(C)(C)c1ccc(S(=O)(=O)N(CCCN2CCOCC2)Cc2cccs2)cc1 | i | 102.7 | i | i | i | i | i | i
Cc1ccccc1-c1cnc(C(O)c2ccc(Cl)cc2)[nH]1 (configuration not stated) | nt | nt | nt | i | i | nt | nt | nt
CC(C)(C)C1CCC(=NNc2ccc(S(N)(=O)=O)cc2[N+](=O)[O-])CC1 (configuration not stated) | i | i | i | i | i | i | nt | nt
COc1cccc(NC(=O)C2CCCN(S(C)(=O)=O)C2)c1 (configuration not stated) | i | i | i | i | i | i | nt | nt
O=C1CN(C(=O)CCCc2c[nH]c3ccccc23)c2ccccc2N1 | i | 59.2 | i | i | i | i | 29.5 | i
CC(=O)c1ccc(S(=O)(=O)N2CCN(C(=O)C(=O)c3cccc(C(F)(F)F)c3)CC2)cc1 | nt | nt | nt | i | i | nt | nt | nt
Cc1nc2ccc(C(=O)NC(C)(C)C)cn2c1N(C)C(=O)CCc1ccccc1 | nt | nt | nt | i | i | nt | nt | nt
Cc1ccc(NC(=O)Cn2nc(C(=O)O)c3ccccc3c2=O)cc1S(=O)(=O)N1CCCCC1 | i | 40.9 | nt | i | i | i | i | i
COC(=O)C1=C(C)N(C)C(=NCc2ccc(OC)cc2)NC1c1ccc(F)cc1 (configuration not stated) | nt | nt | nt | i | i | nt | nt | nt
Cc1cc(C)nc(SCC(=O)Nc2ccc(N3CCOCC3)c(Cl)c2)n1 | i | i | i | i | i | i | i | 30.6
COc1ccc2c(c1)[C@@]1(OCCC=C[C@H]1C)C(=O)N2Cc1ccc(Br)cc1 | nt | nt | nt | i | i | nt | nt | nt
CCCc1ccc(C(=O)NC(=O)c2ccccc2O)cc1 | i | i | i | i | i | i | i | 73.4
Cc1ccc(SC2=C[C@@]3(O)CC[C@@H](O)[C@@](Sc4ccc(C)cc4)(C2=O)[C@H]3O)cc1 | nt | nt | nt | i | i | nt | nt | nt
CC1=C(C(=O)N(C)C)CC(CC(=O)NC(c2ccccc2)c2ccccc2)C(=O)N1CCCN1CCCC1=O (configuration not stated) | nt | nt | nt | i | i | nt | nt | nt
CC(=O)NC(c1cc(Cl)c2cccnc2c1O)C(C)C (configuration not stated) | i | i | nt | i | i | i | nt | nt
CC(=O)Nc1cccc(-c2ccnc3c2CC(C)(C(=O)NCc2cccs2)O3)c1 (configuration not stated) | nt | nt | nt | i | i | nt | nt | nt
CC(=O)c1sc(NC(=O)C=C(C)C)nc1C | i | i | i | i | i | i | nt | nt
